In brackets after ≈: the same amount, converted by molar mass.

A word on the MIC: it is the lowest concentration found to suppress growth. Low readings indicate greater potency, high ones weaker potency.

The subject of data set [1] is Staphylococcus aureus. Kind of data set: Antibacterial activity against Staphylococcus aureus ATCC 25923 after 18 hrs by broth microdilution method. The class given is functional. The method in brief:
(§1)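 MIC by broth microdilution per ISO 20776-1:2006 and CLSI M07-A8. Inoculum 10^6 cfu/ml in Mueller-Hinton broth with compound serially diluted, final concentrations 2 to 128 ug/ml, duplicate rows, no-drug growth control. Incubation 18 h at 37 °C. MIC taken as lowest concentration giving complete inhibition of visible growth. Each compound tested at least twice.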

Data set [2] has as its system Staphylococcus aureus. In words: Antibacterial activity against Staphylococcus aureus ATCC 29213 after 18 hrs by broth microdilution method. The class given is functional. The method in brief:
as §1
On the technique in general: Broth dilution looks for growth in wells or tubes with falling amounts of substance.

Data set [3] deals with Staphylococcus aureus. Kind of data set: Antibacterial activity against Staphylococcus aureus ATCC 9144 after 18 hrs by broth microdilution method. The format is functional. Put shortly:
as §1

For data set [4], the system named is Staphylococcus aureus. In words: Antibacterial activity against Staphylococcus aureus ATCC 6538 after 18 hrs by broth microdilution method. The class given is functional. Put shortly: as §1
Data set [5] concerns Staphylococcus aureus. In words: Antibacterial activity against Staphylococcus aureus CIP 65.6 after 18 hrs by broth microdilution method. The class given is functional. Put shortly: as §1
Data set [6] relates to Staphylococcus aureus. Kind of data set: Antibacterial activity against Staphylococcus aureus CIP 103428 after 18 hrs by broth microdilution method. The class given is functional. The method in brief: as §1
The subject of data set [7] is Staphylococcus epidermidis. In words: Antibacterial activity against Staphylococcus epidermidis ATCC 12228 after 18 hrs by broth microdilution method. The format is functional. The method in brief:
as §1

Data set [8] has as its system Staphylococcus epidermidis. Kind of data set: Antibacterial activity against Staphylococcus epidermidis CIP 81.55 after 18 hrs by broth microdilution method. The class given is functional. Put shortly: as §1
The test system of data set [9] is Staphylococcus epidermidis. In words: Antibacterial activity against Staphylococcus epidermidis CIP 103627 after 18 hrs by broth microdilution method. The format is functional. Put shortly: as §1
The test system of data set [10] is KB. Kind of data set: Cytotoxicity against human KB cells at 10 uM. The format is cell-based.
Data set [11] deals with HCT-116. In words: Cytotoxicity against human HCT116 cells at 10 uM. The format is cell-based. The following applies: hct-116, 10 µM.
In data set [12] the test system is MRC5. Kind of data set: Cytotoxicity against human MRC5 cells at 10 uM. The format is cell-based. The settings on record: mrc5, 10 µM.
In data set [13] the test system is KB. In words: Cytotoxicity against human KB cells at 1 uM. The class given is cell-based.
Data set [14] has as its system HCT-116. Kind of data set: Cytotoxicity against human HCT116 cells at 1 uM. The class given is cell-based. The settings on record: hct-116, 1 µM.
For data set [15], the system named is MRC5. In words: Cytotoxicity against human MRC5 cells at 1 uM. The format is cell-based. The following applies: mrc5, 1 µM.
The test system of data set [16] is Staphylococcus aureus. Kind of data set: Antibacterial activity against methicillin-resistant Staphylococcus aureus CIP 65.25 after 18 hrs by broth microdilution method. The format is functional. The method in brief:
(§2)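 Broth microdilution following ISO 20776-1:2006 and CLSI M07-A8, in Mueller-Hinton broth. Inoculum was 10^6 cfu/ml, with compound serial dilutions spanning 2 to 128 ug/ml and a compound-free growth control well. Plates were incubated 18 h at 37 °C. MIC was the lowest concentration giving complete inhibition of visible growth. Each compound was tested at least twice.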

The test system of data set [17] is Staphylococcus aureus. Kind of data set: Antibacterial activity against methicillin-resistant Staphylococcus aureus ATCC 33592 after 18 hrs by broth microdilution method. The class given is functional. The method in brief: as §2
The subject of data set [18] is Staphylococcus aureus. In words: Antibacterial activity against vancomycin intermediate Staphylococcus aureus […] after 18 hrs by broth microdilution method. The class given is functional. The method in brief: as §2
The subject of data set [19] is Escherichia coli. In words: Antibacterial activity against Escherichia coli ATCC 25922 after 18 hrs by broth microdilution method. The format is functional. The method in brief: as §2

Take `CC(C)CC(NO)c1c[nH]c2ccc(F)cc12` (stereo not drawn): the MIC was 32 µg/mL (≈ 135 µM) in data set [1] (ATCC 25923, 18 h); 32 µg/mL (≈ 135 µM) in data set [2] (ATCC 29213, 18 h); 32 µg/mL (≈ 135 µM) in data set [3] (ATCC 9144, 18 h); 32 µg/mL (≈ 135 µM) in data set [4] (ATCC 6538, 18 h); 32 µg/mL (≈ 135 µM) in data set [5] (CIP 65.6, 18 h); 32 µg/mL (≈ 135 µM) in data set [6] (CIP 103428, 18 h). Further, the MIC in data set [7] (ATCC 12228, 18 h) was 32 µg/mL (≈ 135 µM); in data set [8] (CIP 81.55, 18 h), 32 µg/mL (≈ 135 µM); in data set [9] (CIP 103627, 18 h), 32 µg/mL (≈ 135 µM). In addition, the Activity result in [10], in [11], in data set [12], in [13], in data set [14] and in [15] was “Non-toxic” in each case.
`CC(C)CC(c1c[nH]c2ccccc12)N(O)Cc1ccccc1` (stereo not drawn): the MIC in data set [1] (ATCC 25923, 18 h) is 32 µg/mL (≈ 104 µM); in data set [2] (ATCC 29213, 18 h), 32 µg/mL (≈ 104 µM); in data set [3] (ATCC 9144, 18 h), 32 µg/mL (≈ 104 µM); in [4] (ATCC 6538, 18 h), 32 µg/mL (≈ 104 µM); in data set [5] (CIP 65.6, 18 h), 32 µg/mL (≈ 104 µM); in data set [6] (CIP 103428, 18 h), 32 µg/mL (≈ 104 µM). Further, the MIC in [7] (ATCC 12228, 18 h) came out at 16 µg/mL (≈ 51.9 µM); in data set [8] (CIP 81.55, 18 h), 16 µg/mL (≈ 51.9 µM); in data set [9] (CIP 103627, 18 h) it was 16 µg/mL (≈ 51.9 µM). Moreover, the Activity entry in data set [10], in data set [11], in data set [12], in data set [13], in data set [14] and in [15] was “Non-toxic” in each case.
Consider GENTAMICIN, for which the MIC in data set [1], in [2], in [3], in data set [4], in data set [5] and in [6] was 0.125 µg/mL in each case. Further, the MIC in [16] is 0.25 µg/mL; in data set [17] it was 0.25 µg/mL; in data set [18], more than 64 µg/mL; in data set [7] it was 0.125 µg/mL; in [8] it was 0.125 µg/mL; in data set [9] it was 0.125 µg/mL. For the same molecule, the lowest concentration to inhibit growth in data set [19] (MIC) was 1 µg/mL.
Regarding `CC(C)CC(NO)c1c[nH]c2ccc(Cl)cc12` (stereo not drawn), the MIC in data set [1] (ATCC 25923, 18 h) was 16 µg/mL (≈ 63.3 µM); in data set [2] (ATCC 29213, 18 h), 16 µg/mL (≈ 63.3 µM); in [3] (ATCC 9144, 18 h), 16 µg/mL (≈ 63.3 µM); in [4] (ATCC 6538, 18 h) it was 16 µg/mL (≈ 63.3 µM); in data set [5] (CIP 65.6, 18 h) it was 16 µg/mL (≈ 63.3 µM); in [6] (CIP 103428, 18 h), 16 µg/mL (≈ 63.3 µM). Moreover, the MIC in data set [7] (ATCC 12228, 18 h) is 32 µg/mL (≈ 127 µM); in [8] (CIP 81.55, 18 h) it was 32 µg/mL (≈ 127 µM); in data set [9] (CIP 103627, 18 h) it was 32 µg/mL (≈ 127 µM). Besides, the Activity entry in [10], in data set [11], in data set [12], in [13], in [14] and in [15] was “Non-toxic” each time.
Consider `CC(NO)c1c[nH]c2ccc(Cl)cc12` (stereo not drawn), for which the MIC in [1] (ATCC 25923, 18 h) was determined as 32 µg/mL (≈ 152 µM); in data set [2] (ATCC 29213, 18 h) it was 32 µg/mL (≈ 152 µM); in [3] (ATCC 9144, 18 h), 32 µg/mL (≈ 152 µM); in data set [4] (ATCC 6538, 18 h), 32 µg/mL (≈ 152 µM); in data set [5] (CIP 65.6, 18 h), 32 µg/mL (≈ 152 µM); in data set [6] (CIP 103428, 18 h), 32 µg/mL (≈ 152 µM). Further, the MIC in data set [7] (ATCC 12228, 18 h) was determined as 16 µg/mL (≈ 76 µM); in data set [8] (CIP 81.55, 18 h), 16 µg/mL (≈ 76 µM); in data set [9] (CIP 103627, 18 h), 16 µg/mL (≈ 76 µM). Also, the Activity result in data set [10], in [11], in [12], in data set [13], in data set [14] and in data set [15] was “Non-toxic” each time.
In the case of `CC(NO)c1c[nH]c2ccc(I)cc12` (stereo not drawn), the MIC stood at 64 µg/mL (≈ 212 µM) in data set [1] (ATCC 25923, 18 h); 64 µg/mL (≈ 212 µM) in data set [2] (ATCC 29213, 18 h); 64 µg/mL (≈ 212 µM) in data set [3] (ATCC 9144, 18 h); 64 µg/mL (≈ 212 µM) in data set [4] (ATCC 6538, 18 h); 64 µg/mL (≈ 212 µM) in [5] (CIP 65.6, 18 h); 64 µg/mL (≈ 212 µM) in data set [6] (CIP 103428, 18 h). The MIC in data set [7] (ATCC 12228, 18 h) is 32 µg/mL (≈ 106 µM); in data set [8] (CIP 81.55, 18 h), 32 µg/mL (≈ 106 µM); in [9] (CIP 103627, 18 h), 32 µg/mL (≈ 106 µM). Moreover, the Activity entry in data set [10], in data set [11], in data set [12], in [13], in [14] and in data set [15] was “Non-toxic” in each case.

The values are drawn from ChEMBL document CHEMBL1777764, “Synthesis and evaluation of 1-(1H-indol-3-yl)ethanamine derivatives as new antibacterial agents” (Bioorg Med Chem, 2011).
